Bioassay records as filed in PubChem.
Sampled rows, rich in hits. Any-hit rate of the full collection: about 2.1%.
PAX8 reporter: PAX8 transcriptional activity inhibition. inhibition, % at 12.6 µM. RMG-I TPO-luciferase reporter, SteadyGlo, 24 h. actives 1.2% (n = 360,000);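 active = mean replicate inhibition at least 60% with every replicate also reaching 60%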;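 also: luciferase light reporting Pax8 driven TPO promoter activity; plate controls were median of neutral control wells for no effect and mitoxantrone controls for full effect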
INS-1E GSIS act: primary screen for activators of insulin secretion dependent on glucose, INS-1E cells, GLuc reporter luminescence; INS-1E GLuc reporter insulin secretion, 2-3 h; activation, % at 16.6 µM; actives 0.61% (n = 370,000); AID 743287;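 active = lowest replicate activation of at least 40%, so every replicate reaches that level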;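 also: 0% = median of neutral control wells and 100% = median of IBMX positive control wells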
EWS-Fli block: inhibitors of EWS/Fli oncoprotein transcriptional activity. inhibition, % at 12.6 µM. A673 NR0B1-luciferase reporter, viability-normalised. actives 0.67% (n = 350,000);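 active = mean inhibition of at least 50% after viability correction, with every replicate also passing that limit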;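 also: firefly luciferase signal divided by Alamar Blue viability fluorescence both relative to DMSO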
PGC1a acetyl inh: PGC1a acetylation modulation, inhibitor mode. actives 0.17% (n = 350,000). U2OS PGC1a acetylation, AlphaScreen anti-acetyl-lysine; with virally co-expressed GCN5 acetyltransferase. inhibition, % at 15.6 µM;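 active = every replicate shows inhibition of at least 40%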;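 also: 0% = neutral control wells and 100% = positive control wells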
XiGFP reactiv: X-chromosome reactivation activator; XiGFP mouse fibroblasts, % GFP-positive cells imaging, 3 d; cells co-treated with 5-aza-dC sensitizer; scaled so ellipticine positive control = 100%; activation, % at 7.58 µM; actives 0.055% (n = 360,000); AID 743238;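 active = mean normalized replicate activation at least 10% and every replicate at or above 10%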;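 also: 0% = median of on-plate neutral control wells and 100% = ellipticine 6 µM median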
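Material: XiGFP fibroblasts, SV40-immortalized; Buffer or medium: DMEM containing 5-aza-dC; Compound dosing: single point; Times: 3 days compound exposure.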
MLL AF4-AF9 inh: blocks AF4 peptide binding to human AF9; AID 651704; inhibition, % at 10 µM; P42568; actives 0.47% (n = 350,000); AlphaScreen, biotin-AF4 peptide binding to FLAG-AF9;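 active = every replicate reaching a set inhibition limit, whatever the replicate mean, cut at about 25% in these data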;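 also: 0% = plate neutral control median and 100% = total signal loss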
Target sequence (P42568 whole entry, looked up): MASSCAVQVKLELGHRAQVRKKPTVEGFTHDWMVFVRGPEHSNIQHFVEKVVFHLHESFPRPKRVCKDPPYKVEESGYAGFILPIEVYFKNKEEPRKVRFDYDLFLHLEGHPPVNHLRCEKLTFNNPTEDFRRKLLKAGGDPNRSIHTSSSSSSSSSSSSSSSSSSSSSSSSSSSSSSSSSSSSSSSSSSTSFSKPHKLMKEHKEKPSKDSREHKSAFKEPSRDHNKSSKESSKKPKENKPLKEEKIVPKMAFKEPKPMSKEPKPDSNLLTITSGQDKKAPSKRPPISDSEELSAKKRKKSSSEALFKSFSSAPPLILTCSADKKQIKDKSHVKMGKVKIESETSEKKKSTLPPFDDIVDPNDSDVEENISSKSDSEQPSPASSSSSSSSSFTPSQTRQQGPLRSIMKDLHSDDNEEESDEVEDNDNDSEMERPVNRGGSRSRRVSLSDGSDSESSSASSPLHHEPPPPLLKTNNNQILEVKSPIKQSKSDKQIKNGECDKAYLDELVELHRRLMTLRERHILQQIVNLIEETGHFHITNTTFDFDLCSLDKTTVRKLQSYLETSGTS
Active calls of the source: *; / = not tested or not shown; ! = not active in a repeat.

SMILES | PAX8 reporter | INS-1E GSIS act | EWS-Fli block | PGC1a acetyl inh | XiGFP reactiv | MLL AF4-AF9 inh
O=C(OCc1ccccc1)/C(=C/c1ccc(Cl)cc1)NC(=O)c1ccccc1Cl | / | 69.8* | / | 1.0 | / | /
Cc1ccc(Oc2ccc(-c3nc(N)nc(N)n3)cc2)cc1 | / | / | / | -2.8 | / | /
COc1ccc2c3c(n(C)c2c1)[C@H](CO)N(CC1CCOCC1)CC31CN(C(=O)c2cccc(F)c2)C1 | / | 4.0 | 2.0 | -10.4 | 0.3 | -9.0
CN1[C@@H]2Cn3c(ccc(-c4cccc(F)c4)c3=O)[C@H]1[C@@H](C(=O)NCc1ccccc1)[C@@H]2CO | / | 5.0 | 0.7 | / | 0.2 | -1.4
ClC(Cl)(Cl)c1nc2ccccc2n2nncc12 | 86.3* | 3.2 | 47.9 | / | 0.1 | -0.5
C[C@H]1CN([C@@H](C)CO)C(=O)Cc2cc(NC(=O)Nc3ccc(C(F)(F)F)cc3)ccc2O[C@H]1CN(C)S(=O)(=O)c1ccc(F)cc1 | 39.6 | -6.3 | 54.1* | -7.3 | 0.5 | /
Cc1ccc2ccc(C(Nc3ccccc3)c3ccc(C(C)C)cc3)c(O)c2n1 (centres undefined) | 18.1 | -0.3 | 9.1 | / | 0.1 | /
CCOc1ccc(N2C(=O)CC(Cc3ccc(Br)cc3)C2=O)cc1 (centres undefined) | 6.0 | -9.3 | 8.5 | 70.9* | -0.1 | -3.6
O=C(N[C@@H]1CC[C@H](CCNS(=O)(=O)c2ccccc2Cl)O[C@H]1CO)c1ccc(F)cc1 | 2.1 | -7.2 | 3.3 | 11.0 | 0.2 | -3.5
COc1ccc(S(=O)(=O)N(C)C[C@@H]2OCCCC[C@H](C)Oc3ccc(NC(=O)c4ccncc4)cc3C(=O)N([C@H](C)CO)C[C@H]2C)cc1 | -1.6 | 5.9 | -9.7 | -2.3 | 0.0 | 2.2
C[C@@H]1CCCCO[C@@H](CN(C)Cc2ccc(C(F)(F)F)cc2)[C@H](C)CN([C@H](C)CO)C(=O)c2cc(NC(=O)Cc3ccccc3)ccc2O1 | 90.7* | -15.5 | 13.7 | -3.7 | -0.1 | 1.0
C[C@@H]1CN([C@@H](C)CO)C(=O)c2cccc(NC(=O)Nc3ccc4c(c3)OCO4)c2O[C@@H]1CN(C)S(=O)(=O)c1ccccc1 | -41.5 | -5.9 | -10.9 | 5.8 | -0.2 | 6.7
COc1ccc(S(=O)(=O)Nc2ccc3c(c2)C(=O)N([C@H](C)CO)C[C@@H](C)[C@H](CN(C)Cc2ccc(C(F)(F)F)cc2)OCCCC[C@H](C)O3)cc1 | 25.7 | -13.4 | 32.1 | 7.3 | 0.2 | 3.2
O=C(Nc1ccc(NC(=O)c2cccs2)cc1)c1ccc(Br)o1 | / | 44.9* | / | -7.8 | / | /
C[C@@H]1CCCCO[C@H](CN(C)S(C)(=O)=O)[C@H](C)CN([C@@H](C)CO)C(=O)c2cc(NS(C)(=O)=O)ccc2O1 | -16.3 | 11.8 | -12.1 | 2.5 | -0.1 | /
COc1ccc2c3c(n(C)c2c1)[C@@H](CO)N(C(=O)CN1CCOCC1)CC31CCN(C(C)=O)CC1 | / | 27.4 | 7.7 | 7.5 | 0.2 | -1.0
CO[C@H]1CN(C)C(=O)c2ccc(NC(=O)c3cccc(F)c3)cc2OC[C@@H](C)N(C)C[C@@H]1C | / | 4.2 | -0.1 | -6.4 | 0.5 | -5.6
CCCCC(CC)C(=O)Oc1ccc(O)c(C(C)(C)C)c1 (centres undefined) | -7.6 | 511.4* | 16.7 | 3.5 | 0.4 | -1.8
Cn1c(CCN2CCCC2)nc2cc(NS(=O)(=O)c3ccc(F)cc3)ccc21 | 84.3* | -23.9 | -2.3 | / | 0.0 | -2.4
CCC1(O)C(=O)OCc2c1cc1n(c2=O)Cc2cc3cc(O)ccc3nc2-1 (centres undefined) | / | -6.2 | 55.7* | 34.4 | / | 1.9
C[C@H]1CCCCO[C@H](CN(C)C(=O)Nc2ccc(C(F)(F)F)cc2)[C@@H](C)CN([C@@H](C)CO)C(=O)c2cc(NS(=O)(=O)c3cccs3)ccc2O1 | 78.6* | -1.3 | 19.9 | 37.9 | 0.1 | -0.8
O=C(Cc1csc(Nc2nc(=S)[nH]c3ccccc23)n1)NCCCN1CCN(c2ccccc2F)CC1 | 65.0* | -2.8 | 43.6 | / | 0.1 | -0.5
